≈ marks a conversion by molar mass, not a printed value.

This passage reports MIC results from ChEMBL document CHEMBL1149844, “Antibacterial C-geranylflavonoids from Paulownia tomentosa Fruits” (2008).

The subject of one experiment is Staphylococcus aureus. Kind of experiment: Antibacterial activity against Staphylococcus aureus ATCC 25923 after 24 hrs by broth microdilution method. It is filed as functional. The note with it: ATCC 25923, 24 h. Put shortly: (§1)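 Bacteria grown and tested in Mueller-Hinton broth. Seven 2-fold dilutions spanning 32 to 0.5 µg mL-1, each well inoculated with bacterial suspension at 10^7 CFU mL-1, incubated 37 °C for 24 h. Turbidity read at 600 nm. MIC is the lowest concentration giving 80% growth reduction versus the compound-free growth control. DMSO (5% v/v) in TBS as negative control, triplicates.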

Another experiment has as its system Candida albicans. Kind of experiment: Antibacterial activity against Candida albicans ATCC 10231 after 48 hrs by broth microdilution method. It is filed as functional. Put shortly:
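Yeast grown and tested in Mueller-Hinton broth, microdilution with seven 2-fold dilutions from 32 to 0.5 µg mL-1. Inoculum at 10^7 CFU mL-1, 37 °C for 48 h. Growth measured as turbidity at 600 nm. MIC is the lowest concentration cutting growth by 80% relative to the compound-free control. DMSO (5% v/v) in TBS as negative control, run in triplicate.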

The test system of a further experiment is Enterococcus faecalis. Kind of experiment: Antibacterial activity against Enterococcus faecalis ATCC 29212 after 24 hrs by broth microdilution method. It is filed as functional. The note with it: ATCC 29212, 24 h. Put shortly: as §1
The test system of the next experiment is Bacillus subtilis. Kind of experiment: Antibacterial activity against Bacillus subtilis ATCC 6633 after 24 hrs by broth microdilution method. It is filed as functional. Conditions: ATCC 6633, 24 h. Summed up: as §1
The test system of the next experiment is Pseudomonas aeruginosa. Kind of experiment: Antibacterial activity against Pseudomonas aeruginosa ATCC 27853 after 24 hrs by broth microdilution method. It is filed as functional. Conditions: ATCC 27853, 24 h. Summed up: as §1
The test system of the next experiment is Salmonella enteritidis. Briefly: Antibacterial activity against Salmonella enteritidis ATCC 13076 after 24 hrs by broth microdilution method. It is filed as functional, Salmonella enterica subsp. enterica serovar Enteritidis. The note with it: Salmonella enterica, ATCC 13076, 24 h. Summed up: as §1
Another experiment deals with Listeria monocytogenes. Briefly: Antibacterial activity against Listeria monocytogenes ATCC 7644 after 24 hrs by broth microdilution method. It is filed as functional. The note with it: ATCC 7644, 24 h. Put shortly: as §1
The subject of experiment [1] is Staphylococcus epidermidis. Briefly: Antibacterial activity against Staphylococcus epidermidis ATCC 12228 after 24 hrs by broth microdilution method. It is filed as functional. Conditions: ATCC 12228, 24 h. Put shortly: as §1
In the next experiment the test system is Escherichia coli. Kind of experiment: Antibacterial activity against Escherichia coli ATCC 25922 after 24 hrs by broth microdilution method. It is filed as functional. Conditions: ATCC 25922, 24 h. Put shortly:
as §1

For the next experiment, the system named is Bacillus cereus. Kind of experiment: Antibacterial activity against Bacillus cereus ATCC 11778 after 24 hrs by broth microdilution method. It is filed as functional. Conditions: ATCC 11778, 24 h. Put shortly: as §1

With `COc1cc([C@@H]2CC(=O)c3c(cc(O)c(C/C=C(\C)CCC=C(C)C)c3O)O2)ccc1O`, the MIC was 8 mg/L (≈ 18.2 µM) in the experiment with Staphylococcus aureus; above 32 mg/L against Candida albicans (ATCC 10231, 48 h); 8 mg/L (≈ 18.2 µM) against Enterococcus faecalis; 8 mg/L (≈ 18.2 µM) with Bacillus subtilis; above 32 mg/L in the experiment on Pseudomonas aeruginosa; above 32 mg/L against Salmonella enteritidis. The MIC against Listeria monocytogenes was 4 mg/L (≈ 9.12 µM); in experiment [1], 4 mg/L (≈ 9.12 µM); in the experiment with Escherichia coli it was above 32 mg/L; against Bacillus cereus it was 4 mg/L (≈ 9.12 µM).

As for `COc1cc([C@H]2Oc3cc(O)c(C/C=C(\C)CCC=C(C)C)c(O)c3C(=O)[C@@H]2O)ccc1O`, the MIC against Staphylococcus aureus was 2 mg/L (≈ 4.4 µM); in the experiment with Candida albicans (ATCC 10231, 48 h), above 32 mg/L; in the experiment with Enterococcus faecalis, 4 mg/L (≈ 8.8 µM); with Bacillus subtilis, 4 mg/L (≈ 8.8 µM); in the experiment with Pseudomonas aeruginosa, above 32 mg/L; in the experiment with Salmonella enteritidis, above 32 mg/L. Besides, the MIC was 2 mg/L (≈ 4.4 µM) in the experiment with Listeria monocytogenes, 2 mg/L (≈ 4.4 µM) in experiment [1], above 32 mg/L with Escherichia coli and 2 mg/L (≈ 4.4 µM) in the experiment on Bacillus cereus.

On to `COc1cc([C@@H]2CC(=O)c3c(cc(O)c(C/C=C(\C)CCC=C(C)C)c3O)O2)cc(O)c1O`, for which the MIC with Staphylococcus aureus was 2 mg/L (≈ 4.4 µM); against Candida albicans (ATCC 10231, 48 h) it was above 32 mg/L; in the experiment on Enterococcus faecalis, 4 mg/L (≈ 8.8 µM); in the experiment on Bacillus subtilis it was 4 mg/L (≈ 8.8 µM); with Pseudomonas aeruginosa it was above 32 mg/L; against Salmonella enteritidis it was above 32 mg/L. Also, the MIC in the experiment with Listeria monocytogenes was 4 mg/L (≈ 8.8 µM); in experiment [1], 4 mg/L (≈ 8.8 µM); with Escherichia coli it was above 32 mg/L; against Bacillus cereus, 4 mg/L (≈ 8.8 µM).

Regarding `COc1cc([C@@H]2CC(=O)c3c(cc(O)c(C/C=C(\C)CCC=C(C)C)c3O)O2)cc(OC)c1O`, the MIC against Staphylococcus aureus was 4 mg/L (≈ 8.54 µM); in the experiment on Candida albicans (ATCC 10231, 48 h) it was above 32 mg/L; against Enterococcus faecalis it was 4 mg/L (≈ 8.54 µM); with Bacillus subtilis, 4 mg/L (≈ 8.54 µM); against Pseudomonas aeruginosa, above 32 mg/L; in the experiment on Salmonella enteritidis, above 32 mg/L. For the same compound, the MIC in the experiment with Listeria monocytogenes was 4 mg/L (≈ 8.54 µM); in [1] it was 4 mg/L (≈ 8.54 µM); in the experiment with Escherichia coli, above 32 mg/L; with Bacillus cereus, 4 mg/L (≈ 8.54 µM).

For the compound `CC(C)=CCC/C(C)=C/Cc1c(O)cc2c(c1O)C(=O)C[C@@H](c1ccc(O)cc1)O2` [BONANNIONE A], the minimal inhibitory concentration (MIC) is 8 mg/L (≈ 19.6 µM) in the experiment on Staphylococcus aureus; above 32 mg/L against Candida albicans (ATCC 10231, 48 h); 4 mg/L (≈ 9.79 µM) against Enterococcus faecalis; 4 mg/L (≈ 9.79 µM) against Bacillus subtilis; above 32 mg/L against Pseudomonas aeruginosa; above 32 mg/L in the experiment with Salmonella enteritidis. Moreover, the MIC in the experiment with Listeria monocytogenes is 4 mg/L (≈ 9.79 µM); in experiment [1], 4 mg/L (≈ 9.79 µM); in the experiment with Escherichia coli, above 32 mg/L; with Bacillus cereus, 4 mg/L (≈ 9.79 µM).

Regarding `O=C(O)c1cn(C2CC2)c2cc(N3CCNCC3)c(F)cc2c1=O` [CIPROFLOXACIN], the MIC was determined as 0.5 mg/L (≈ 1.51 µM) in the experiment on Staphylococcus aureus; 1 mg/L (≈ 3.02 µM) in the experiment with Enterococcus faecalis; 2 mg/L (≈ 6.04 µM) in the experiment with Bacillus subtilis; 0.015 mg/L (≈ 0.0453 µM) in the experiment with Salmonella enteritidis; 1 mg/L (≈ 3.02 µM) in the experiment on Listeria monocytogenes; 1 mg/L (≈ 3.02 µM) in [1]. This compound also came in with an MIC against Bacillus cereus of 1 mg/L (≈ 3.02 µM).

As to `CC(C)=CCC/C(C)=C/Cc1c(O)cc2c(c1O)C(=O)C[C@@H](c1ccc(O)c(O)c1)O2` [NYMPHAEOL A], the MIC in the experiment with Staphylococcus aureus is 4 mg/L (≈ 9.42 µM); in the experiment on Candida albicans (ATCC 10231, 48 h), above 32 mg/L; in the experiment with Enterococcus faecalis, 4 mg/L (≈ 9.42 µM); in the experiment with Bacillus subtilis, 4 mg/L (≈ 9.42 µM); with Pseudomonas aeruginosa, above 32 mg/L; against Salmonella enteritidis, above 32 mg/L. Moreover, the MIC against Listeria monocytogenes was 4 mg/L (≈ 9.42 µM); in experiment [1] it was 4 mg/L (≈ 9.42 µM); in the experiment with Escherichia coli, above 32 mg/L; in the experiment on Bacillus cereus it was 4 mg/L (≈ 9.42 µM).

Consider `COc1cc([C@@H]2CC(=O)c3c(cc(O)c(C/C=C(\C)C/C=C/C(C)(C)O)c3O)O2)ccc1O` [TOMENTODIPLACONE B], for which the minimum inhibitory concentration (MIC) against Staphylococcus aureus was above 32 mg/L; in the experiment with Candida albicans (ATCC 10231, 48 h), above 32 mg/L; against Enterococcus faecalis it was above 32 mg/L; with Bacillus subtilis it was above 32 mg/L; against Pseudomonas aeruginosa it was above 32 mg/L; in the experiment with Salmonella enteritidis, above 32 mg/L. Besides, the MIC (in the experiment with Listeria monocytogenes; in [1]; in the experiment with Escherichia coli; with Bacillus cereus) was above 32 mg/L throughout.

For the compound `C=C(C)C(O)CC/C(C)=C/Cc1c(O)cc2c(c1O)C(=O)C[C@@H](c1ccc(O)c(OC)c1)O2` (stereo partly specified) [TOMENTODIPLACONE], the MIC in the experiment on Staphylococcus aureus was 16 mg/L (≈ 35.2 µM); in the experiment with Candida albicans (ATCC 10231, 48 h), above 32 mg/L; in the experiment with Pseudomonas aeruginosa, above 32 mg/L; with Salmonella enteritidis, above 32 mg/L; in the experiment on Listeria monocytogenes, 32 mg/L (≈ 70.4 µM); in experiment [1] it was 32 mg/L (≈ 70.4 µM). Also, the MIC against Escherichia coli is above 32 mg/L; in the experiment on Bacillus cereus it was 16 mg/L (≈ 35.2 µM).

NYSTATIN returned an MIC in the experiment with Candida albicans of 4 mg/L.
